# Bioassay records deposited in PubChem by Johns Hopkins Ion Channel Center.
# MrgX1 antag – antagonists of human MrgX1 receptor, primary screen, HEK293 cells, Fluo-4 calcium flux; 1.3% of 310,000 active; Mas-related G-protein coupled receptor member X1 (Homo sapiens), Q96LB2; B-score at 10 µM; BAM8-22 antagonism; hits give low values;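 active = calcium-response B-score plate-corrected more than 3 library SD below zero, starting fluorescence within 5 deviations, no agonist response on first addition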;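 note: peak minus trough fluorescence over baseline after final BAM8-22 challenge near maximal dose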
# Target sequence (Q96LB2 whole entry, looked up): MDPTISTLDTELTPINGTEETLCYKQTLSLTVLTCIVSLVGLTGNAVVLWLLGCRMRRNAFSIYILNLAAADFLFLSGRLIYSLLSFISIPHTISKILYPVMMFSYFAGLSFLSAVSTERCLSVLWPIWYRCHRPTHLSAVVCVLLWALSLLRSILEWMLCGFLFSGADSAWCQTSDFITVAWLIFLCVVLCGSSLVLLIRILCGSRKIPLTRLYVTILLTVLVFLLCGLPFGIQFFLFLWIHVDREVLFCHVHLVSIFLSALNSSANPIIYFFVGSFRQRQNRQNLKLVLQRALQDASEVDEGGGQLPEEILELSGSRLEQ
# RGS4 act – RGS4 potentiators or activators, primary screen, cell-based, HEK293 M3R inducible RGS4, calcium flux; B-score at 10 µM; 0.92% of 310,000 active; carbachol calcium flux Fluo4; hits give low values; AID 463111, 2010;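 active = B-score of the integrated calcium signal more than 4 SD below the library mean, with starting fluorescence not abnormally high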;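 note: negative B-score means reduced calcium response which marks RGS4 activation or potentiation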
#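 Assay system: HEK293 FlpIn-TREx cells, stable M3R, doxycycline-inducible RGS4 / Probe or stimulus: carbachol, ECmax concentration / Times: overnight RGS4 induction, 30 min dye load 37 °C, 20 min compound RT / Signal: kinetic calcium fluorescence imaging with Fluo4-AM dye, 2 µM / Measure: Agonist-evoked peak-minus-minimum fluorescence over baseline, integrated ratio, B score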
# MrgX1 ag – agonists of human MrgX1 receptor, primary screen, HEK293 cells, Fluo-4 calcium flux; 0.44% of 310,000 active; Mas-related G-protein coupled receptor member X1 (Homo sapiens), Q96LB2; B-score at 10 µM; Fluo-4 calcium fluorescence, agonist mode; hits give high values;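 active = calcium response B-score plate-corrected fluorescence ratio at least 3 library SD, with starting fluorescence B-score inside 5 SD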
#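 Assay system: MrgX1-expressing HEK293 cells / Amount: fifteen thousand cells per well / Doses: test compound in the initial addition of three / Timing: cells plated overnight, dye loaded 0.5 h 37 °C, 0.5 h room temperature / Technique: kinetic calcium dye fluorescence, Fluo-4 NW / Control set: positive and negative controls per plate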
# RGS4 inh – RGS4 inhibitors, primary screen, cell-based, HEK293 M3R inducible RGS4, calcium flux; B-score at 10 µM; AID 463165, 2010; Regulator of G-protein signaling 4 (Homo sapiens), P49798; 0.45% of 310,000 active; Fluo-4 calcium flux; hits give high values; triggered by carbachol at its EC20;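 active = B-score, a plate-corrected calcium signal, over three deviations above library mean, with baseline fluorescence within five deviations of library mean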;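 note: RGS4 expression induced by doxycycline in cells with stable M3 receptor; B-score is computed from the integrated fluorescence ratio over baseline after carbachol; higher B-score means a larger calcium signal and so more RGS4 inhibition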
# Target sequence (P49798 whole entry, looked up): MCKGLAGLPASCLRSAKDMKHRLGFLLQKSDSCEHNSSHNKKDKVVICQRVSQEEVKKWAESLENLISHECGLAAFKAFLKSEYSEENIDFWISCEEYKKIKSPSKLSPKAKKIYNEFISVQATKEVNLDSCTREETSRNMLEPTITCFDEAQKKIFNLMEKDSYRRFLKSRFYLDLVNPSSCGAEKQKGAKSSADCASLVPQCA
# MrgX1 PAM – positive allosteric modulators of MrgX1, primary screen, HEK293 cells, Fluo-4 calcium flux. FDSS; hits give high values. Mas-related G-protein coupled receptor member X1 (Homo sapiens), Q96LB2. B-score at 10 µM. 0.63% of 310,000 active;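 active = plate-corrected calcium response at least 3 library SD above typical, normal starting fluorescence, not activating the receptor alone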;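 note: compound read alongside a low EC10 to EC30 dose of BAM8-22 agonist; peak minus trough fluorescence over baseline measured at the second addition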
# RGS4 block valid – enhanced carbachol calcium response, M3R/RGS4 cells, RGS4 inhibitor project, cell-based, validation screen, HEK293 M3R/RGS4, calcium flux; 65% of 1,700 active; carbachol calcium Fluo-4 fluorescence; carbachol added at its EC20; 0 = buffer wells, 100 = carbachol control; calcium response, % at 10 µM; shares compounds with RGS4 inh;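 active = duplicate-averaged calcium response above the buffer-only control mean plus 5 SD of those controls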;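 note: integrated fluorescence ratio F max minus min over baseline F0; higher response in RGS4-induced cells means RGS4 inhibition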
# M3R Ca ctr – carbachol calcium response in non-induced M3R cells, confirmation, counter-screen for RGS4 inhibitor project, cell-based, HEK293 M3R; shares compounds with RGS4 inh; carbachol calcium Fluo-4; submaximal (EC20) carbachol stimulus; buffer wells 0%, carbachol control wells 100%; activity (percent), % at 10 µM; 20% of 1,900 active; call rule not given here;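 note: RGS4 induction absent so cells express M3R without RGS4; higher means more calcium signal and flags a non-specific hit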
# RGS4 inh ctr2 – second counter-screen for RGS4 inhibitors: non-induced cells without carbachol; shares compounds with RGS4 inh; HEK293 M3R/RGS4 non-induced, Fluo-4 calcium, no carbachol; normalised: buffer wells 0%, carbachol wells 100%; calcium response (agonist-mode artifact), % at 10 µM; 22% of 1,900 active; AID 493001;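 active = duplicate-averaged calcium rise in uninduced cells above buffer wells' mean plus 5 SD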
# Starred values were filed as active, the others as inactive; i = inactive; / = not tested or not shown. The list is not random: actives were taken first. Their share in the collection is about 3.5%.
SMILES,MrgX1 antag,RGS4 act,MrgX1 ag,RGS4 inh,MrgX1 PAM,RGS4 block valid,M3R Ca ctr,RGS4 inh ctr2
COc1cc(OC)c(C=O)c(OC(=O)N2CCOCC2)c1,i,i,i,i,i,/,/,/
CC(C)[N+]1(C)[C@@H]2CC[C@H]1CC(OC(=O)C(CO)c1ccccc1)C2 (stereo partly specified),i,i,i,i,i,/,/,/
CC(C)NC(=O)COc1coc(CN2CCN(Cc3ccccc3)CC2)cc1=O,i,i,i,i,i,/,/,/
CC1CCCN(Cc2c(O)ccc3c(=O)c(-c4nc5ccccc5s4)c(N)oc23)C1 (stereo unspecified),i,i,i,5*,i,16%*,i,i
CN(C(=O)CCS(=O)(=O)c1ccc2c(c1)oc(=O)n2C)C1CCCCC1,i,i,i,i,i,/,/,/
COc1ccc(C(=O)/C=C/c2cc(C(=O)O)cc3c2OCOC3)c(O)c1,i,i,i,24*,i,64%*,70%*,i
CN(C)CCNC(=S)Nc1ccccc1Cl,i,i,i,i,i,/,/,/
COC(=O)c1ccc(N2NC(=O)/C(=C/c3cc(OC)c(OC)c(OC)c3)C2=O)cc1,i,i,i,4.9*,i,14%*,i,i
COc1ccc(C(=O)/C=C/c2ccccc2)c(O)c1,i,i,i,i,i,i,i,i
COc1ccc(-n2c(CNc3ccc(C)cc3)nnc2SCc2ccccc2)cc1,i,i,i,i,i,/,i,i
COc1ccc(S(=O)(=O)NCCC(=O)NCc2ccc(F)cc2)cc1,i,i,i,i,i,/,i,i
CC(=O)C1=NOC(CNc2ncc(C(F)(F)F)cc2Cl)C1 (stereo unspecified),i,i,i,i,i,/,i,i
N#Cc1c(-c2ccccc2)c(-c2ccccc2)nn(CC(=O)NNC(=O)Nc2ccccc2)c1=O,i,i,i,i,i,i,i,i
CCc1nnc(NS(=O)(=O)c2ccc(N=Cc3c(C)[nH]n(-c4ccc(Cl)cc4)c3=O)cc2)s1,i,i,i,i,i,/,i,i
Cc1c(Cl)ccc2sc(NC(=O)C3CC3)nc12,i,i,i,6.2*,i,8.0%*,i,i
Cc1cc(Cl)ccc1OCC(=O)NNC(=O)c1ccco1,i,i,i,i,i,/,i,i
O=C(NC(C(=O)N/N=C/c1cccc2ccccc12)c1n[nH]c(=O)c2ccccc12)c1ccccc1 (stereo unspecified),i,i,i,14*,i,24%*,30%*,i
O=C(N/N=C/c1cccnc1)c1cc(O)c(O)c(O)c1,i,i,i,i,i,/,/,/
NC(=O)c1cc2ccncc2c2ccccc12,i,i,i,i,i,/,/,/
CCCNC(=O)c1cc(Cl)c(NC(=O)C2=CSCCO2)cc1OC,i,i,i,i,i,/,/,/
Cc1cccc(N=c2oc3cc(O)ccc3cc2C(N)=O)c1,i,i,i,4.7*,i,6.0%*,i,30%*
Nc1sc(-c2ccccc2)cc1C(=O)N/N=C/c1ccc(Cl)cc1,i,i,i,4.7*,i,14%*,28%*,i
CCC(=O)Nc1cccc(NC(=O)c2ccc3c(c2)OCCO3)c1,i,i,i,i,i,i,i,i
COc1ccc(-n2c(SCC#N)nnc2-c2ccc(NS(=O)(=O)c3ccc(C)cc3)cc2)cc1,i,i,i,7.2*,i,13%*,i,i
CCN1CCCc2cc(CN(CCN3CCOCC3)C(=S)Nc3cccc(OC)c3)ccc21,i,i,i,i,i,/,/,/
SMILES,MrgX1 antag,RGS4 act,MrgX1 ag,RGS4 inh,MrgX1 PAM,RGS4 block valid,M3R Ca ctr,RGS4 inh ctr2
Cc1ccc(-n2[nH]c(C)c(C=Nc3ccc(S(=O)(=O)Nc4nccs4)cc3)c2=O)cc1C,i,i,i,i,i,/,i,i
NNC(=O)COc1ccc(-c2n[nH]c(C(F)(F)F)c2-c2ccc(Br)cc2)c(O)c1,i,i,i,8.1*,i,56%*,62%*,i
O=C(/C=C/c1ccccc1Cl)c1ccccc(=O)c1O,i,i,i,18*,8.1*,44%*,i,10%*
Cc1ccc(CN(Cc2cc3cc4c(cc3[nH]c2=O)OCCO4)Cc2nnnn2Cc2ccco2)cc1,i,i,i,12*,i,i,i,16%*
CC(NCC(O)COCCC12CC3CC(CC(C3)C1)C2)c1ccccc1 (stereo unspecified),i,i,i,4.7*,i,i,i,24%*
Cc1nn2c(-c3ccncc3)ccnc2c1Br,i,i,i,i,i,i,i,i
CCN(CC)CCOC(=O)C1(c2ccc([N+](=O)[O-])cc2)CCCC1,i,/,i,/,i,/,/,/
O=C(Oc1cccc2cccnc12)c1cccs1,i,i,i,7.3*,i,48%*,i,i
N#Cc1c(N2C(=O)Nc3ccccc3N2O)sc2c1CCCCCC2,i,i,i,5.2*,i,16%*,42%*,i
CCOc1ccc2nc(N(CCN(CC)CC)C(=O)c3cccc([N+](=O)[O-])c3)sc2c1,i,i,i,i,i,/,/,/
O=C1NN(c2ccccc2)C(=O)/C1=C\c1ccc2c(c1)OCO2,i,i,i,7.7*,i,i,i,i
CCOc1ccc(NC2OC(CO)C(O)C(O)C2O)c([N+](=O)[O-])c1 (stereo unspecified),i,i,i,i,i,/,/,/
N#C/C(=C\c1cccc(O)c1)C(=O)N1CCCCC1,i,i,i,6.3*,i,8.0%*,i,9.0%*
